The text below walks through data of ChEMBL document CHEMBL1125462, “Substituent variation in azabicyclic triazole- and tetrazole-based muscarinic receptor ligands” (J Med Chem, 1992).

The target in assay [1] is Muscarinic acetylcholine receptor. Kind of assay: In vitro ability to displace [3H]oxotremorine-M (OXO-M) from rat cerebral cortex muscarinic receptor. It is filed as tissue-based.
For assay [2] the target is unchanged. Kind of assay: In vitro displacement of [3H]quinuclidinyl benzilate (QNB) from rat cerebral cortex muscarinic receptor. It is filed as tissue-based.
The target is the same in assay [3]. The assay is described as follows: In vitro ability to displace [3H]oxotremorine-M (OXO-M) from rat cerebral cortex muscarinic acetylcholine receptor. It is filed as tissue-based. In outline:
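Hooded Lister rat cerebral cortex homogenised in ice-cold 50 mM Tris pH 7.7 (at 25 °C), washed by repeated 25000g spins, stored at -20 °C. Incubation buffer with 2 mM MgCl2; 37 °C, 30 min; filtered on GF/B filters presoaked in 0.05% polyethylenamine; scintillation counting. Seven concentrations; geometric mean of at least two separate experiments; IC50 (nM).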

Assay [4] has the same target. Kind of assay: In vitro ability to displace [3H]quinuclidinyl benzilate (QNB) from rat cerebral cortex muscarinic acetylcholine receptor. It is filed as tissue-based. The gist of the method:
(§1)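 Washed Hooded Lister rat cerebral cortex membranes (50 mM Tris pH 7.7), diluted from stored stock, incubated with test compound and 0.27 nM [3H]QNB at 37 °C for 30 min. GF/B filtration, ice-cold buffer washes, scintillation counting. Nonspecific binding typically 25% of total. Seven concentrations; geometric mean of separate experiments; IC50 (nM).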

Assay [5] addresses Muscarinic acetylcholine receptor (Rattus norvegicus) (UniProt P08482+P08483+P08485+P08911+P10980). The assay is described as follows: Ratio of Compound (IC50(nM) of QNB/ IC50(nM) of OXO-M). It is filed as protein assay.
For assay [6], the target named is Muscarinic acetylcholine receptor. Kind of assay: In vitro ability to displace [3H]oxotremorine-M (OXO-M) from rat cerebral cortex Muscarinic acetylcholine receptor. It counts as tissue-based.
Assay [7] shares this target. The assay is described as follows: In vitro ability to displace [3H]quinuclidinyl benzilate (QNB) from rat cerebral cortexMuscarinic acetylcholine receptor. It is filed as tissue-based, Cerebral cortex. In outline:
as §1

For assay [8] the target is unchanged. Kind of assay: In vitro ability to displace [3H]quinuclidinyl benzilate (QNB) from rat cerebral cortex Muscarinic acetylcholine receptor. It is filed as tissue-based.

The structures appear in SMILES notation.

Usually IC50 stands for the concentration that gives 50% inhibition. Read a high IC50 as weaker potency. Regarding `Cn1nnc([C@@H]2CN3CC[C@H]2C3)n1`, the IC50 in assay [1] came to 0.325 µM; in assay [2], 30.6 µM.

On to `Nc1ncn([C@H]2CN3CC[C@H]2C3)n1`, for which the concentration for half-maximal inhibition (IC50) in assay [1] was found to be 0.018 µM; in assay [2], 3.6 µM.

Regarding `Ic1nnn(C2CN3CCC2CC3)n1` (stereo unspecified), the IC50 in assay [3] stood at 0.043 µM; in assay [4], 0.216 µM. Besides, the Ratio in assay [5] was 5.

As for `c1nnn([C@H]2CN3CC[C@H]2C3)n1`, the values for the IC50 in assay [1] and in assay [2] were 0.03 µM and 14.3 µM, respectively.

With `Brc1nnn(C2CN3CCC2CC3)n1` (stereo unspecified), the IC50 in assay [3] is 0.02 µM; in assay [4] it was 0.488 µM. For the same compound, the Ratio in assay [5] stood at 25.

As for `Cn1ncc(C23CCN(CC2)C3)n1`, the IC50 came to 0.035 µM in assay [1] and 14.4 µM in assay [2].

For `Clc1nnn(C2CN3CCC2CC3)n1` (stereo unspecified), the figures for the IC50 in assay [3] and in assay [4] were 0.027 µM and 0.578 µM, respectively. Moreover, the Ratio in assay [5] came out at 21.

On to `Cn1ncc([C@H]2CN3CC[C@H]2C3)n1`, for which the figures for the half-inhibitory concentration (IC50) in assay [1] and in assay [2] were 0.0054 µM and 2.8 µM, respectively.

As to `Nc1nnn(C2CN3CCC2CC3)n1` (stereo unspecified), the IC50 was 0.038 µM in assay [1] and 4.4 µM in assay [2].

In the case of `Cc1ncn([C@H]2CN3CC[C@H]2C3)n1`, the half-inhibitory concentration (IC50) in assay [1] amounted to 0.017 µM; in assay [2], 4.3 µM.

For `Cc1nnn([C@H]2CN3CC[C@H]2C3)n1`, the half-maximal inhibitory concentration (IC50) in assay [1] was 0.0042 µM; in assay [2], 1.9 µM.

Consider `OC(c1ccccc1)(c1ccccc1)c1nnn(C2CN3CCC2CC3)n1` (stereo unspecified), for which the IC50 came out at 0.0036 µM in assay [1] and 0.0028 µM in assay [2].

On to `Cc1ncn(C23CCCN(CC2)C3)n1` (stereo unspecified), for which the figures for the concentration for half-maximal inhibition (IC50) in assay [1] and in assay [2] were 0.012 µM and 2.1 µM, respectively.

For `c1ncn(C23CCCN(CC2)C3)n1` (stereo unspecified), the IC50 in assay [1] came out at 0.012 µM; in assay [2] it was 3.6 µM.

For `c1nnn(C23CCCN(CC2)C3)n1` (stereo unspecified), the values for the half-inhibitory concentration (IC50) in assay [1] and in assay [2] were 0.019 µM and 7.2 µM, respectively.

For `Ic1nnn([C@H]2CN3CC[C@H]2C3)n1`, the IC50 in assay [3] stood at 0.048 µM; in assay [4], 0.372 µM. In addition, the Ratio in assay [5] was found to be 8.

On to `Brc1nnn([C@H]2CN3CC[C@H]2C3)n1`, for which the half-inhibitory concentration (IC50) was 0.0074 µM in assay [3] and 0.822 µM in assay [4]. Besides, in assay [5], the Ratio worked out at 111.

Regarding `Cn1nnc(C23CCN(CC2)C3)n1`, the half-maximal inhibitory concentration (IC50) in assay [1] came out at 0.25 µM; in assay [2] it was 46.7 µM.

With `Clc1ncn([C@H]2CN3CC[C@H]2C3)n1`, the half-inhibitory concentration (IC50) in assay [6] turned out to be 0.014 µM; in assay [7], 1.29 µM.

`Cn1ncc([C@@H]2CN3CC[C@H]2C3)n1`: the IC50 in assay [1] stood at 0.016 µM; in assay [2] it was 13.5 µM.

In the case of `Brc1ncn([C@H]2CN3CC[C@H]2C3)n1`, the IC50 in assay [8] came to 3.04 µM; in assay [6], 0.031 µM.

For the compound `Cn1nnc([C@H]2CN3CC[C@H]2C3)n1`, the IC50 amounted to 0.011 µM in assay [1] and 2.9 µM in assay [2].

`O=[N+]([O-])c1ncn([C@H]2CN3CC[C@H]2C3)n1`: the half-maximal inhibitory concentration (IC50) in assay [1] came out at 4.1 µM; in assay [2], 35.6 µM.

Take `Cn1ncc(C23CCCN(CC2)C3)n1` (stereo unspecified): the half-inhibitory concentration (IC50) came out at 0.014 µM in assay [1] and 3.1 µM in assay [2].

On to `Nc1nnn([C@H]2CN3CC[C@H]2C3)n1`, for which the figures for the IC50 in assay [1] and in assay [2] were 0.0026 µM and 4.36 µM, respectively.

On to `c1ncn([C@H]2CN3CC[C@H]2C3)n1`, for which the 50% inhibitory concentration (IC50) in assay [1] was determined as 0.079 µM; in assay [2], 38.2 µM.

In the case of `Clc1nnn(C23CCCN(CC2)C3)n1` (stereo unspecified), the figures for the IC50 in assay [3] and in assay [4] were 0.0035 µM and 0.332 µM, respectively. The Ratio in assay [5] is 95.

As for `Nc1ncn(C23CCCN(CC2)C3)n1` (stereo unspecified), the IC50 in assay [1] was 0.013 µM; in assay [2] it was 3.9 µM.

As for `Cc1nnn(C23CCCN(CC2)C3)n1` (stereo unspecified), the half-inhibitory concentration (IC50) came out at 0.014 µM in assay [1] and 1.925 µM in assay [2].

With `O=C1CCCN1CC#CCN1CCCC1`, the Ratio in assay [5] came to 190.

Turning to `Nc1nnn(C23CCCN(CC2)C3)n1` (stereo unspecified), the half-inhibitory concentration (IC50) in assay [1] worked out at 0.0059 µM; in assay [2] it was 2.67 µM.

For `Clc1nnn([C@H]2CN3CC[C@H]2C3)n1`, the IC50 worked out at 0.0076 µM in assay [3] and 0.63 µM in assay [4]. The Ratio in assay [5] came out at 83.

Consider `Cc1ncn(C23CCN(CC2)C3)n1`, for which the IC50 in assay [1] came to 0.086 µM; in assay [2] it was 14.9 µM.

Take `N#Cc1nnn(C2CN3CCC2CC3)n1` (stereo unspecified): the 50% inhibitory concentration (IC50) in assay [1] was 1.4 µM; in assay [2], 5.2 µM.

Take `c1ncn(C23CCN(CC2)C3)n1`: the values for the concentration for half-maximal inhibition (IC50) in assay [1] and in assay [2] were 0.079 µM and 39.9 µM, respectively.

Regarding `Brc1nnn(C23CCCN(CC2)C3)n1` (stereo unspecified), the half-maximal inhibitory concentration (IC50) was 0.279 µM in assay [8] and 0.0055 µM in assay [6].

As for `Cc1nnn(C2CN3CCC2CC3)n1` (stereo unspecified), the IC50 in assay [1] was determined as 0.031 µM.

As for `Cn1nnc(C23CCCN(CC2)C3)n1` (stereo unspecified), the figures for the IC50 in assay [1] and in assay [2] were 0.1 µM and 5.7 µM, respectively.
